Laboratory results: ChEMBL document CHEMBL5344415, “Synthesis and Characterization of Phenylalanine Amides Active against Mycobacterium abscessus and Other Mycobacteria” (J Med Chem, 2023)
≈ marks a conversion by molar mass, not a printed value.

Legend:
[1] = test system: Mycolicibacterium smegmatis; test: Antibacterial activity against Mycobacterium smegmatis mc2 155 expressing tomato RFP assessed as bacterial growth inhibition incubated for 3 days in 7H9 medium by RFP fluorescence based broth microdilution method; type: functional; settings: mc2 155, 72 h, time 3 day
How it was run: (§1)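 Broth microdilution in 7H9 with 10 % ADS and 0.05 % Tween 80. Twofold nine-point dilution series. Inoculum 5 x 10⁵ cells/mL taken from a mid-log preculture. Incubation at 37 °C, 3 days for M. smegmatis and M. abscessus, 5 days for M. intracellulare. Read-out by RFP fluorescence (ex 544/em 590 nm). Controls were 1 % DMSO and 100 μM amikacin. MIC₉₀ from duplicates, averaged.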

[2] = test system: Mycobacterium tuberculosis; test: Antibacterial activity against Mycobacterium tuberculosis H37Rv ATCC 27294 assessed as bacterial growth inhibition incubated for 7 days in 7H9 medium by optical density based microplate reader analysis; type: functional; settings: H37Rv ATCC 27294, 168 h, time 7 day
How it was run: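 Compounds serially diluted in flat-bottom 96-well plates. Mid-log culture mixed in to a final OD₆₀₀ of 0.05. Sealed plates incubated in humidified boxes at 37 °C for 7 days with shaking at 80 rpm. Turbidity read at 600 nm. MIC₉₀ taken from dose–response curves. Two biological replicates, averaged.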

[3] = test system: Mycobacteroides abscessus; test: Antibacterial activity against Mycobacterium abscessus ATCC 19977 expressing tomato RFP assessed as bacterial growth inhibition incubated for 3 days in 7H9 medium by RFP fluorescence based broth microdilution method; type: functional; settings: ATCC 19977, 72 h, time 3 day; how it was run: as §1
[4] = test system: Mycobacteroides abscessus; test: Antibacterial activity against Mycobacterium abscessus ATCC 19977 expressing tomato RFP assessed as bacterial growth inhibition incubated for 3 days in MHII medium by RFP fluorescence based broth microdilution method; type: functional; settings: ATCC 19977, 72 h, time 3 day
How it was run: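 Broth microdilution in MHII broth with 0.05 % Tween 80, against the RFP-expressing strain. Twofold nine-point dilution series. Inoculum 5 x 10⁵ cells/mL from a mid-log preculture. Incubated 3 days at 37 °C. Read-out by RFP fluorescence (ex 544/em 590 nm). Controls were 1 % DMSO and 100 μM amikacin. MIC₉₀ from duplicates, averaged.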

[5] = test system: Mycobacterium intracellulare; test: Antibacterial activity against Mycobacterium intracellulare ATCC 35761 expressing tomato RFP assessed as bacterial growth inhibition incubated for 5 days in 7H9 medium by RFP fluorescence based broth microdilution method; type: functional; settings: ATCC 35761, 120 h, time 5 day; how it was run: as §1
[6] = test system: Mycobacteroides abscessus; test: Antibacterial activity against Mycobacterium abscessus Bamboo harboring inactive clarithromycin-sensitive erm41 C28 sequevar assessed as bacterial growth inhibition incubated for 3 days in 7H9 medium by optical density based method; type: functional; settings: 72 h, time 3 day
[7] = test system: Mycobacteroides abscessus; test: Antibacterial activity against Mycobacterium abscessus ATCC 19977 expressing tomato RFP infected in human THP-1 cells assessed as bacterial growth inhibition incubated for 4 days in RPMI medium by RFP fluorescence based assay; type: functional; settings: ATCC 19977, 96 h, time 4 day
How it was run: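 RFP M. abscessus washed, moved into RPMI, filtered through 5 µm and opsonised with 10 % human serum for 30 min. THP-1 cells infected at MOI 5:1 with PMA 40 ng/mL for 4 h at 37 °C, then washed. Infected cells (1x10⁵/well) given a ten-point twofold series. Incubated 4 days at 37 °C, 5 % CO₂. Cells PFA-fixed and DAPI-stained. RFP quantified by imaging. Controls were DMSO and 1.5 µM bedaquiline. Duplicate.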

A-375 = test: Cytotoxicity against human A-375 cells assessed as reduction in cell viability incubated for 72 hrs by SRB assay; type: toxicity, cell-based
HT-29 = test: Cytotoxicity against human HT-29 cells assessed as reduction in cell viability incubated for 72 hrs by SRB assay; type: toxicity, cell-based
MCF7 = test: Cytotoxicity against human MCF7 cells assessed as reduction in cell viability incubated for 72 hrs by SRB assay; type: toxicity, cell-based
A2780 = test: Cytotoxicity against human A2780 cells assessed as reduction in cell viability incubated for 72 hrs by SRB assay; type: toxicity, cell-based
NIH3T3 = test: (§2) Cytotoxicity against mouse NIH3T3 cells assessed as reduction in cell viability incubated for 72 hrs by SRB assay; type: toxicity, cell-based; settings: nih3t3
HeLa = test: Cytotoxicity against human HeLa cells assessed as reduction in cell viability incubated for 72 hrs by SRB assay; type: toxicity, cell-based
[8] = Kinetic solubility of compound in PBS at 0.78 to 500 uM measured immediately by nephelometric method; type: physicochemical; settings: buffer, dose 0.78-500 µM
How it was run: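 DMSO stocks prediluted in DMSO, then diluted 1:50 into PBS (2 % DMSO final) and read immediately by nephelometry at 0.78–500 μM; blank-corrected data fitted by segmental regression; quadruplicates from one stock.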

[9] = test system: Mycobacteroides abscessus; test: Bactericidal activity against Mycobacterium abscessus ATCC 19977 assessed as reduction in viable bacteria at 3.13 uM incubated for 4 days by microplate dilution assay relative to control; type: functional; settings: time 4 day
How it was run: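 After 4 days in the microplate dilution assay, 10 µl samples (undiluted or 1:100) were plated on 7H10 with glycerol, ADS and 400 µg/mL hygromycin. Colonies counted after 4 days at 37 °C. Done in triplicate. CFU/mL compared with the inoculum counted before incubation.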

[10] = test system: Mycobacteroides abscessus; test: Bactericidal activity against Mycobacterium abscessus ATCC 19977 assessed as reduction in viable bacteria at 6.25 uM incubated for 4 days by microplate dilution assay relative to control; type: functional; settings: time 4 day
[11] = test system: Mycobacteroides abscessus; test: Antibacterial activity against MMV688845-resistant Mycobacterium abscessus Bamboo 845R-2.1 harboring rpoB/beta subunit P473L mutation assessed as bacterial growth inhibition incubated for 3 days by optical density based analysis; type: functional; settings: Bamboo 845R-2.1, 72 h, time 3 day
How it was run: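 Tenfold-point twofold dilution series in 7H9, final DMSO 1 %. Final ranges typically 50–0.098 or 6.25–0.012 μM. Mid-log culture added to an initial OD₆₀₀ of 0.05 (5*10⁶ CFU/mL). Incubated 3 days at 37 °C with shaking at 110 rpm. Growth taken as OD₆₀₀ on day 3 minus day 0, as % of drug-free wells. MIC₉₀ read visually from the curves. Clarithromycin as control. Two biological replicates, averaged.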

[12] = as §2; type: toxicity, cell-based; settings: mouse, NIH3T3 cells
HEK293 = test: Cytotoxicity against HEK293 cells assessed as reduction in cell viability incubated for 72 hrs by SRB assay; type: toxicity, cell-based, Homo sapiens
[13] = Stability in human plasma at 1 uM measured over 120 mins by HPLC-MS/MS analysis; type: ADME, cell-free; settings: 2 h
[14] = Stability in mouse plasma at 1 uM measured over 120 mins by HPLC-MS/MS analysis; type: ADME, cell-free; settings: 2 h
[15] = Metabolic stability in pooled human liver microsomes assessed as half life at 2 uM measured over 40 mins in presence of NADPH-cofactor system by HPLC-MS/MS analysis; type: ADME, Microsome
How it was run: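 Pooled mixed-gender human liver microsomes at 0.42 mg protein/mL in 100 mM phosphate pH 7.4 with MgCl₂ and an NADPH-regenerating system. Test compound 2 μM, 1.6 % solvent, at 37 °C. Five time points over 40 min, stopped with acetonitrile, analysed by HPLC-MS/MS. t1/2 from the slope of ln(AUC) versus time. Controls lacked NADPH. Duplicates.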

Row | SMILES | MIC90 [1] | MIC90 [2] | MIC90 [3] | MIC90 [4] | MIC90 [5] | MIC50 [6] | MIC90 [6] | MIC50 [7] | MIC90 [7] | EC50 (A-375) | EC50 (HT-29) | EC50 (MCF7) | EC50 (A2780) | EC50 (NIH3T3) | EC50 (HeLa) | Kinetic_solubility [8] | Activity [9] | Activity [10] | MIC90 [11] | EC50 (HEK293) | further results
1 | O=C(N[C@H](Cc1cccs1)C(=O)Nc1ccccc1N1CCOCC1)c1cccs1 | 1.56 µM (≈ 0.689 µg/mL) | 6.25 µM (≈ 2.76 µg/mL) | 12.5 µM (≈ 5.52 µg/mL) | 12.5 µM (≈ 5.52 µg/mL) | 1.56 µM (≈ 0.689 µg/mL) | 2.4 µM (≈ 1.06 µg/mL) | 9 µM (≈ 3.97 µg/mL) | 12.5 µM (≈ 5.52 µg/mL) | > 100 µM | > 30 µM | 29.8 µM | > 30 µM | 29.5 µM | 29 µM | > 30 µM | 41 µM |  |  |  |  | 
2 | O=C(N[C@H](Cc1ccccc1)C(=O)Nc1ccccc1N1CC[S+]([O-])CC1)c1cccs1 | 1.56 µM (≈ 0.729 µg/mL) | 0.4 µM (≈ 0.187 µg/mL) | 3.13 µM (≈ 1.46 µg/mL) | 6.25 µM (≈ 2.92 µg/mL) | 0.1 µM (≈ 0.0468 µg/mL) | 0.33 µM (≈ 0.154 µg/mL) | 2 µM (≈ 0.935 µg/mL) | 3.13 µM (≈ 1.46 µg/mL) | 25 µM (≈ 11.7 µg/mL) | > 30 µM | > 30 µM | > 30 µM | > 30 µM |  | > 30 µM | 271 µM | 58% | 99% | > 100 µM | > 30 µM | EC50 at 72 h [12]: > 30 µM
3 | O=C(N[C@H](Cc1ccccc1)C(=O)Nc1ccccc1N1CC[S+]([O-])CC1)c1ccccc1F |  |  | 6.25 µM (≈ 3 µg/mL) | 3.13 µM (≈ 1.5 µg/mL) | 0.1 µM (≈ 0.048 µg/mL) | 0.4 µM (≈ 0.192 µg/mL) | 2.1 µM (≈ 1.01 µg/mL) | 0.78 µM (≈ 0.374 µg/mL) | 12.5 µM (≈ 5.99 µg/mL) | > 30 µM | > 30 µM | > 30 µM | > 30 µM |  | > 30 µM | 431 µM | 81% | 99% | 100 µM (≈ 48 µg/mL) | > 30 µM | EC50 at 72 h [12]: > 30 µM
4 | O=C(N[C@H](Cc1ccccc1)C(=O)Nc1cc(F)ccc1N1CCSCC1)c1ccccc1F | 6.25 µM (≈ 3.01 µg/mL) | 1.56 µM (≈ 0.751 µg/mL) | 25 µM (≈ 12 µg/mL) | 25 µM (≈ 12 µg/mL) | 0.78 µM (≈ 0.376 µg/mL) | 1.15 µM (≈ 0.554 µg/mL) | 12 µM (≈ 5.78 µg/mL) | 3.13 µM (≈ 1.51 µg/mL) | 100 µM (≈ 48.2 µg/mL) | 29.4 µM | > 30 µM | > 30 µM | 28.3 µM | 28.5 µM | 28.3 µM | 31 µM |  |  |  |  | 
5 | O=C(N[C@H](Cc1ccccc1)C(=O)Nc1ccccc1N1CCS(=O)(=O)CC1)c1ccccc1F | 0.78 µM (≈ 0.387 µg/mL) | 0.2 µM (≈ 0.0991 µg/mL) | 0.78 µM (≈ 0.387 µg/mL) | 1.56 µM (≈ 0.773 µg/mL) | 0.05 µM (≈ 0.0248 µg/mL) | 0.23 µM (≈ 0.114 µg/mL) | 4.3 µM (≈ 2.13 µg/mL) | 0.39 µM (≈ 0.193 µg/mL) | 6.25 µM (≈ 3.1 µg/mL) | > 30 µM | > 30 µM | > 30 µM | > 30 µM |  | > 30 µM | 64 µM | 95% | 99% | 42 µM (≈ 20.8 µg/mL) |  | Stability [13]: Stable; Stability [14]: Stable; t1/2 [15]: 1.5 min; EC50 at 72 h [12]: > 30 µM
6 | O=C(N[C@H](Cc1ccccc1)C(=O)Nc1cc(F)ccc1N1CCS(=O)(=O)CC1)c1ccccc1F | 1.56 µM (≈ 0.801 µg/mL) | 0.78 µM (≈ 0.401 µg/mL) | 3.13 µM (≈ 1.61 µg/mL) | 3.13 µM (≈ 1.61 µg/mL) | 0.1 µM (≈ 0.0514 µg/mL) | 0.4 µM (≈ 0.205 µg/mL) | 4.5 µM (≈ 2.31 µg/mL) | 0.39 µM (≈ 0.2 µg/mL) | 3.13 µM (≈ 1.61 µg/mL) | > 30 µM | > 30 µM | 25.9 µM | 23.2 µM | 24.2 µM | > 30 µM | 32 µM |  |  |  | > 30 µM | 
7 | O=C(N[C@H](Cc1ccccc1)C(=O)Nc1cc(F)ccc1N1CCS(=O)(=O)CC1)c1cccs1 | 1.56 µM (≈ 0.783 µg/mL) | 0.78 µM (≈ 0.391 µg/mL) | 6.25 µM (≈ 3.14 µg/mL) | 3.13 µM (≈ 1.57 µg/mL) | 0.2 µM (≈ 0.1 µg/mL) | 0.43 µM (≈ 0.216 µg/mL) | 6.5 µM (≈ 3.26 µg/mL) | 0.39 µM (≈ 0.196 µg/mL) | 3.13 µM (≈ 1.57 µg/mL) | > 30 µM | > 30 µM | 23.2 µM | 24 µM | 26.9 µM | > 30 µM | 70 µM |  |  |  | > 30 µM | 
